How the values were obtained:
[1] = target: Beta-lactamase (Pseudomonas aeruginosa (strain ATCC 15692 / PAO1 / 1C / PRS 101 / LMG12228)) (UniProt P24735); assay: Activity of ampG deficient Pseudomonas aeruginosa PAK AmpC at 50 ug/ml assessed as nitrocefin substrate hydrolysis per mg of protein after 2 hrs by UV spectrophotometry
How it was run: (§1)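 P. aeruginosa cells induced 2 h with […] cefoxitin. Crude sonicated extracts assayed by UV spectrophotometry with 100 μM nitrocefin substrate. Specific activity is nmol nitrocefin hydrolyzed per min per mg protein at 30°C, with protein by BCA against BSA standard. Triplicate inductions, averaged.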

[2] = target: Beta-lactamase (Pseudomonas aeruginosa (strain ATCC 15692 / PAO1 / 1C / PRS 101 / LMG12228)) (UniProt P24735); assay: Activity of ampG deficient Pseudomonas aeruginosa PAK AmpC harboring pZY0908 conferring resistance to gentamycin at 50 ug/ml assessed as nitrocefin substrate hydrolysis per mg of protein after 2 hrs by UV spectrophotometry; how it was run: as §1
[3] = target: Beta-lactamase (Pseudomonas aeruginosa (strain ATCC 15692 / PAO1 / 1C / PRS 101 / LMG12228)) (UniProt P24735); assay: Activity of ampG deficient Pseudomonas aeruginosa PAO1 AmpC at 50 ug/ml assessed as nitrocefin substrate hydrolysis per mg of protein after 2 hrs by UV spectrophotometry; how it was run: as §1
[4] = target: Beta-lactamase (Pseudomonas aeruginosa (strain ATCC 15692 / PAO1 / 1C / PRS 101 / LMG12228)) (UniProt P24735); assay: Activity of ampD, […], ampDh2 deficient Pseudomonas aeruginosa PAO1 AmpC at 50 ug/ml assessed as nitrocefin substrate hydrolysis per mg of protein after 2 hrs by UV spectrophotometry; how it was run: as §1
[5] = target: Beta-lactamase (Pseudomonas aeruginosa (strain ATCC 15692 / PAO1 / 1C / PRS 101 / LMG12228)) (UniProt P24735); assay: Activity of Pseudomonas aeruginosa PAO1 AmpC at 50 ug/ml assessed as nitrocefin substrate hydrolysis per mg of protein after 2 hrs by UV spectrophotometry; how it was run: as §1
[6] = target: Beta-lactamase (Pseudomonas aeruginosa (strain ATCC 15692 / PAO1 / 1C / PRS 101 / LMG12228)) (UniProt P24735); assay: Activity of Pseudomonas aeruginosa PAK AmpC at 50 ug/ml assessed as nitrocefin substrate hydrolysis per mg of protein after 2 hrs by UV spectrophotometry; how it was run: as §1
[7] = target: Beta-lactamase (Pseudomonas aeruginosa (strain ATCC 15692 / PAO1 / 1C / PRS 101 / LMG12228)) (UniProt P24735); assay: Activity of ampG deficient Pseudomonas aeruginosa PAK AmpC harboring pZY0901 conferring resistance to gentamycin at 50 ug/ml assessed as nitrocefin substrate hydrolysis per mg of protein after 2 hrs by UV spectrophotometry; how it was run: as §1
[8] = target: Beta-lactamase (Pseudomonas aeruginosa (strain ATCC 15692 / PAO1 / 1C / PRS 101 / LMG12228)) (UniProt P24735); assay: Activity of ampD, ampDh2, ampDh3 and ampG deficient Pseudomonas aeruginosa PAO1 AmpC at 50 ug/ml assessed as nitrocefin substrate hydrolysis per mg of protein after 2 hrs by UV spectrophotometry; how it was run: as §1
[9] = target: Beta-lactamase (Pseudomonas aeruginosa (strain ATCC 15692 / PAO1 / 1C / PRS 101 / LMG12228)) (UniProt P24735); assay: Activity of ampD, ampDh2, ampDh3 and ampG deficient Pseudomonas aeruginosa PAO1 AmpC harboring pZY0901 conferring resistance to gentamycin at 50 ug/ml assessed as nitrocefin substrate hydrolysis per mg of protein after 2 hrs by UV spectrophotometry; how it was run: as §1
[10] = target: Beta-lactamase (Pseudomonas aeruginosa (strain ATCC 15692 / PAO1 / 1C / PRS 101 / LMG12228)) (UniProt P24735); assay: Activity of Pseudomonas aeruginosa PAO1 AmpC assessed as nitrocefin hydrolyzed per mg of protein at 1 ug/ml by UV spectrophotometry
How it was run: (§2)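 P. aeruginosa cells induced 2 h with cefoxitin (1, 10 or 25 μg/ml; uninduced control). Crude extracts prepared by sonication. β-Lactamase measured by UV spectrophotometry with 100 μM nitrocefin as substrate. Specific activity given as nmol nitrocefin hydrolyzed per min per mg protein at 30°C, with protein by BCA against BSA standard. Triplicate inductions, averaged.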

[11] = target: Beta-lactamase (Pseudomonas aeruginosa (strain ATCC 15692 / PAO1 / 1C / PRS 101 / LMG12228)) (UniProt P24735); assay: Activity of Pseudomonas aeruginosa PAO1 AmpC assessed as nitrocefin hydrolyzed per mg of protein at 10 ug/ml by UV spectrophotometry; how it was run: as §2
[12] = target: Beta-lactamase (Pseudomonas aeruginosa (strain ATCC 15692 / PAO1 / 1C / PRS 101 / LMG12228)) (UniProt P24735); assay: Activity of Pseudomonas aeruginosa PAO1 AmpC assessed as nitrocefin hydrolyzed per mg of protein at 25 ug/ml by UV spectrophotometry; how it was run: as §2
[13] = target: Beta-lactamase (Pseudomonas aeruginosa (strain ATCC 15692 / PAO1 / 1C / PRS 101 / LMG12228)) (UniProt P24735); assay: Activity of Pseudomonas aeruginosa PAK AmpC assessed as nitrocefin hydrolyzed per mg of protein at 1 ug/ml by UV spectrophotometry; how it was run: as §2
[14] = target: Beta-lactamase (Pseudomonas aeruginosa (strain ATCC 15692 / PAO1 / 1C / PRS 101 / LMG12228)) (UniProt P24735); assay: Activity of Pseudomonas aeruginosa PAK AmpC assessed as nitrocefin hydrolyzed per mg of protein at 10 ug/ml by UV spectrophotometry; how it was run: as §2
[15] = target: Beta-lactamase (Pseudomonas aeruginosa (strain ATCC 15692 / PAO1 / 1C / PRS 101 / LMG12228)) (UniProt P24735); assay: Activity of Pseudomonas aeruginosa PAK AmpC assessed as nitrocefin hydrolyzed per mg of protein at 25 ug/ml by UV spectrophotometry; how it was run: as §2
[16] = target: Beta-lactamase (Pseudomonas aeruginosa (strain ATCC 15692 / PAO1 / 1C / PRS 101 / LMG12228)) (UniProt P24735); assay: Activity of ampD, […], ampDh2 deficient Pseudomonas aeruginosa PAO1 AmpC assessed as nitrocefin hydrolyzed per mg of protein at 1 ug/ml by UV spectrophotometry; how it was run: as §2
[17] = target: Beta-lactamase (Pseudomonas aeruginosa (strain ATCC 15692 / PAO1 / 1C / PRS 101 / LMG12228)) (UniProt P24735); assay: Activity of ampD, […], ampDh2 deficient Pseudomonas aeruginosa PAO1 AmpC assessed as nitrocefin hydrolyzed per mg of protein at 10 ug/ml by UV spectrophotometry; how it was run: as §2
[18] = target: Beta-lactamase (Pseudomonas aeruginosa (strain ATCC 15692 / PAO1 / 1C / PRS 101 / LMG12228)) (UniProt P24735); assay: Activity of ampD, […], ampDh2 deficient Pseudomonas aeruginosa PAO1 AmpC assessed as nitrocefin hydrolyzed per mg of protein at 25 ug/ml by UV spectrophotometry; how it was run: as §2
[19] = target: Beta-lactamase (Pseudomonas aeruginosa (strain ATCC 15692 / PAO1 / 1C / PRS 101 / LMG12228)) (UniProt P24735); assay: Activity of ampG deficient Pseudomonas aeruginosa PAO1 AmpC assessed as nitrocefin hydrolyzed per mg of protein at 1 ug/ml by UV spectrophotometry; how it was run: as §2
[20] = target: Beta-lactamase (Pseudomonas aeruginosa (strain ATCC 15692 / PAO1 / 1C / PRS 101 / LMG12228)) (UniProt P24735); assay: Activity of ampG deficient Pseudomonas aeruginosa PAO1 AmpC assessed as nitrocefin hydrolyzed per mg of protein at 10 ug/ml by UV spectrophotometry; how it was run: as §2
[21] = target: Beta-lactamase (Pseudomonas aeruginosa (strain ATCC 15692 / PAO1 / 1C / PRS 101 / LMG12228)) (UniProt P24735); assay: Activity of ampG deficient Pseudomonas aeruginosa PAO1 AmpC assessed as nitrocefin hydrolyzed per mg of protein at 25 ug/ml by UV spectrophotometry; how it was run: as §2
[22] = target: Beta-lactamase (Pseudomonas aeruginosa (strain ATCC 15692 / PAO1 / 1C / PRS 101 / LMG12228)) (UniProt P24735); assay: Activity of ampD, […], ampDh2 and ampG deficient Pseudomonas aeruginosa PAO1 AmpC assessed as nitrocefin hydrolyzed per mg of protein at 25 ug/ml by UV spectrophotometry; how it was run: as §2
[23] = target: Beta-lactamase (Pseudomonas aeruginosa (strain ATCC 15692 / PAO1 / 1C / PRS 101 / LMG12228)) (UniProt P24735); assay: Activity of ampD, […], ampDh2 and ampG deficient Pseudomonas aeruginosa PAO1 AmpC assessed as nitrocefin hydrolyzed per mg of protein at 10 ug/ml by UV spectrophotometry; how it was run: as §2
[24] = target: Beta-lactamase (Pseudomonas aeruginosa (strain ATCC 15692 / PAO1 / 1C / PRS 101 / LMG12228)) (UniProt P24735); assay: Activity of ampD, […], ampDh2 and ampG deficient Pseudomonas aeruginosa PAO1 AmpC assessed as nitrocefin hydrolyzed per mg of protein at 1 ug/ml by UV spectrophotometry; how it was run: as §2
[25] = target: Beta-lactamase (Pseudomonas aeruginosa (strain ATCC 15692 / PAO1 / 1C / PRS 101 / LMG12228)) (UniProt P24735); assay: Activity of ampG deficient Pseudomonas aeruginosa PAK AmpC assessed as nitrocefin hydrolyzed per mg of protein at 25 ug/ml by UV spectrophotometry; how it was run: as §2
[26] = target: Beta-lactamase (Pseudomonas aeruginosa (strain ATCC 15692 / PAO1 / 1C / PRS 101 / LMG12228)) (UniProt P24735); assay: Activity of ampG deficient Pseudomonas aeruginosa PAK AmpC assessed as nitrocefin hydrolyzed per mg of protein at 10 ug/ml by UV spectrophotometry; how it was run: as §2
[27] = target: Beta-lactamase (Pseudomonas aeruginosa (strain ATCC 15692 / PAO1 / 1C / PRS 101 / LMG12228)) (UniProt P24735); assay: Activity of ampG deficient Pseudomonas aeruginosa PAK AmpC assessed as nitrocefin hydrolyzed per mg of protein at 1 ug/ml by UV spectrophotometry; how it was run: as §2
[28] = target: Beta-lactamase AmpC (Enterobacter cloacae) (UniProt P05364); assay: Activity of kanamycin resistant Escherichia coli SNO301-1 AmpC harboring pEC1C carrying ampC, ampR from Enterobacter cloacae at 50 ug/ml assessed as nitrocefin substrate hydrolysis per mg of protein after 2 hrs by UV spectrophotometry
[29] = target: Beta-lactamase AmpC (Enterobacter cloacae) (UniProt P05364); assay: Activity of gentamycin resistant Escherichia coli SNO301-1 AmpC harboring pEC1C carrying ampC, ampR from Enterobacter cloacae at 50 ug/ml assessed as nitrocefin substrate hydrolysis per mg of protein after 2 hrs by UV spectrophotometry
[30] = target: Beta-lactamase AmpC (Enterobacter cloacae) (UniProt P05364); assay: Activity of tetracycline resistant Escherichia coli SNO301-1 AmpC harboring pEC1C carrying ampC, ampR from Enterobacter cloacae at 50 ug/ml assessed as nitrocefin substrate hydrolysis per mg of protein after 2 hrs by UV spectrophotometry

Sequence of Beta-lactamase (Pseudomonas aeruginosa (strain ATCC 15692 / PAO1 / 1C / PRS 101 / LMG12228)) (P24735 27-397 limits assumed): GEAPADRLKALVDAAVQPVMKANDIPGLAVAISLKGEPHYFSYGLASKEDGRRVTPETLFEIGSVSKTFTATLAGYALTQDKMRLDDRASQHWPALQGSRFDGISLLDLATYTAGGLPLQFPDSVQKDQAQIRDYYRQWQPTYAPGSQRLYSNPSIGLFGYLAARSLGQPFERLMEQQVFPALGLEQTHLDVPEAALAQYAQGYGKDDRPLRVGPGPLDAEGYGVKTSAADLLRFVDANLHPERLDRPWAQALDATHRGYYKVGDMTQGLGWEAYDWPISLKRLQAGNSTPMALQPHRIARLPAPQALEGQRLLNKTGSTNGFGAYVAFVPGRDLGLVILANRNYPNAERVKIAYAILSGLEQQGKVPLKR
Sequence of Beta-lactamase AmpC (Enterobacter cloacae) (P05364 whole entry, looked up): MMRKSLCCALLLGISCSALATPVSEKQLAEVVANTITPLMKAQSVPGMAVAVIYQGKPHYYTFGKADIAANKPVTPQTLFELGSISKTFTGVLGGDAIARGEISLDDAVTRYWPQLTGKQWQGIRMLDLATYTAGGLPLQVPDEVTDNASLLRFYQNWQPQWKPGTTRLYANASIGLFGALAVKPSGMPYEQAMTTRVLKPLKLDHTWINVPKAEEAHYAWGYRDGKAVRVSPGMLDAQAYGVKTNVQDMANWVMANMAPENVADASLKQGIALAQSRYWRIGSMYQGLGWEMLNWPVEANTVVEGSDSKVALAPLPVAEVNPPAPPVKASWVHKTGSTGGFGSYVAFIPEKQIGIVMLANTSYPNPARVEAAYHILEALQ

How did the Activity [1] turn out when `CO[C@@]1(NC(=O)Cc2cccs2)C(=O)N2C(C(=O)O)=C(COC(N)=O)CS[C@@H]21` was run?
The Activity was 0 nmol/min.

And the Activity [2]?
The Activity was 1300 nmol/min.

What about the Activity [3] of the same compound?
The Activity was 0 nmol/min.

What about the Activity [4] of the same compound?
The Activity was 3440 nmol/min.

And the Activity [5]?
Its Activity is 879 nmol/min.

And the Activity [6]?
The Activity was 1220 nmol/min.

What about the Activity [7] of the same compound?
The Activity was 2570 nmol/min.

And the Activity [8]?
The Activity was 0 nmol/min.

And the Activity [9]?
The Activity was 8130 nmol/min.

What about the Activity [10] of the same compound?
Its Activity is 36 nmol/min.

And the Activity [11]?
The Activity was 165 nmol/min.

And the Activity [12]?
The Activity was 372 nmol/min.

And the Activity [13]?
The Activity was 152 nmol/min.

And the Activity [14]?
Its Activity is 747 nmol/min.

What about the Activity [15] of the same compound?
The Activity was 1070 nmol/min.

And the Activity [16]?
The Activity was 2980 nmol/min.

What about the Activity [17] of the same compound?
The Activity was 3010 nmol/min.

What about the Activity [18] of the same compound?
Its Activity is 3020 nmol/min.

And the Activity [19]?
The Activity was 3 nmol/min.

What about the Activity [20] of the same compound?
Its Activity is 10 nmol/min.

What about the Activity [21] of the same compound?
Its Activity is 0 nmol/min.

What about the Activity [22] of the same compound?
The Activity was 0 nmol/min.

And the Activity [23]?
The Activity was 8 nmol/min.

What about the Activity [24] of the same compound?
The Activity was 4 nmol/min.

What about the Activity [25] of the same compound?
The Activity was 0 nmol/min.

What about the Activity [26] of the same compound?
The Activity was 5 nmol/min.

And the Activity [27]?
Its Activity is 2 nmol/min.

What about the Activity [28] of the same compound?
Its Activity is 3600 nmol/min.

And the Activity [29]?
The Activity was 3250 nmol/min.

What about the Activity [30] of the same compound?
The Activity was 38 nmol/min.

From ChEMBL document CHEMBL1687785, “ampG gene of Pseudomonas aeruginosa and its role in β-lactamase expression” (2010)
